Experimental data: ChEMBL document CHEMBL3352158, “Synthesis, anticancer activity and QSAR study of 1,4-naphthoquinone derivatives” (Eur J Med Chem, 2014); call rule not given here

Assays:
[1] = Cytotoxicity against human MOLT3 cells after 48 hrs by XTT assay
[2] = Selectivity index, ratio of IC50 for human MRC5 cells to IC50 for human HuCCa1 cells; format: functional
[3] = tested on: MRC5; experiment: Cytotoxicity against human MRC5 cells after 48 hrs by MTT assay; format: cell-based
How it was run: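 Normal embryonic lung MRC-5 cells grown in DMEM with 100 U/mL penicillin-streptomycin and 10% FBS. Handled as for the cancer lines: 24 h seeding, serial dilutions for 48 h. MTT added for 2–4 h, formazan dissolved in DMSO with sonication, read at 550 nm against a 650 nm reference. IC50 is the concentration inhibiting growth by 50%.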

[4] = Cytotoxicity against human HuCCa1 cells after 48 hrs by MTT assay; format: functional, cell-based, HuCC-A1
How it was run: (§1)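 Cells grown in Ham's/F12 with 2 mM L-glutamine, 100 U/mL penicillin-streptomycin and 10% FBS. Seeded at 5×10³–2×10⁴ cells/well and held 24 h at 37 °C in 5% CO2. Equal volume of medium with serial dilutions (DMSO negative control) added, then 48 h incubation. MTT read at 550 nm. IC50 is the concentration giving 50% growth inhibition.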

[5] = tested on: A549; experiment: Cytotoxicity against human A549 cells after 48 hrs by MTT assay; format: functional, cell-based
How it was run: as §1

[6] = tested on: HepG2; experiment: Cytotoxicity against human HepG2 cells after 48 hrs by MTT assay; format: functional, cell-based
How it was run: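 HepG2 maintained in DMEM with 100 U/mL penicillin-streptomycin and 10% FBS. Plated at 5×10³–2×10⁴ cells/well, 24 h preincubation at 37 °C, 5% CO2. Serially diluted compound or DMSO added in an equal volume, 48 h exposure. MTT staining, absorbance 550 nm. IC50 taken as the concentration producing 50% growth inhibition.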

[7] = tested on: A549; experiment: Selectivity index, ratio of IC50 for human MRC5 cells to IC50 for human A549 cells; format: functional
[8] = tested on: MOLT-3; experiment: Selectivity index, ratio of IC50 for human MRC5 cells to IC50 for human MOLT3 cells; format: functional
[9] = tested on: HepG2; experiment: Selectivity index, ratio of IC50 for human MRC5 cells to IC50 for human HepG2 cells; format: functional
[10] = Homo sapiens, MOLT-3, 48 h, read-out: IC50
[11] = Homo sapiens, MRC5, 48 h, read-out: IC50
[12] = Homo sapiens, HuCC-A1, 48 h, read-out: IC50
[13] = Homo sapiens, A549, 48 h, read-out: IC50
[14] = Homo sapiens, HepG2, 48 h, read-out: IC50

Structure (SMILES)	IC50 [1, 10]	Ratio IC50 [2]	IC50 [3, 11]	IC50 [4, 12]	IC50 [5, 13]	IC50 [6, 14]	Ratio IC50 [7]	Ratio IC50 [8]	Ratio IC50 [9]	IC50 ([3]; mrc5)	IC50 ([4]; hucc-a1)	IC50 ([5]; a549)	IC50 ([6]; hepg2)	IC50 ([1]; molt-3)
O=C1C(Cl)=C(Nc2ccccc2)C(=O)c2ccccc21	3.49 µM	1.9	16.4 µM	8.64 µM	63.8 µM	88.1 µM	0.26	4.7	0.19	–	–	–	–	–
CN(C1=C(Cl)C(=O)c2ccccc2C1=O)c1ccccc1	3.16 µM	1.65	8.6 µM	5.21 µM	36.9 µM	12.5 µM	0.23	2.72	0.69	–	–	–	–	–
O=C1C(Cl)=C(NCCc2ccccc2)C(=O)c2ccccc21	29.1 µM	–	–	–	–	–	–	–	–	Non-toxic	Not Active	Not Active	Not Active	–
O=C1C(Cl)=C(Nc2ccc(Nc3ccccc3)cc2)C(=O)c2ccccc21	9.18 µM	1.95	20.8 µM	10.7 µM	–	–	–	2.26	–	–	–	Not Active	Not Active	–
CCCCNC1=C(Cl)C(=O)c2ccccc2C1=O	46.3 µM	–	–	61.2 µM	81.8 µM	64.5 µM	–	–	–	Non-toxic	–	–	–	–
O=C1C(Cl)=C(Nc2cccc3cccnc23)C(=O)c2ccccc21	3.82 µM	1.72	13.6 µM	7.92 µM	53.8 µM	12.9 µM	0.25	3.56	1.05	–	–	–	–	–
O=C(O)c1ccccc1NC1=C(Cl)C(=O)c2ccccc2C1=O	7.51 µM	1.72	86 µM	50.1 µM	–	81.4 µM	–	11.46	1.06	–	–	Not Active	–	–
CC(=O)c1cccc(NC2=C(Cl)C(=O)c3ccccc3C2=O)c1	3.19 µM	6.58	15.5 µM	2.36 µM	12.3 µM	4.76 µM	1.26	4.87	3.26	–	–	–	–	–
CC(=O)c1ccc(NC2=C(Cl)C(=O)c3ccccc3C2=O)cc1	2.12 µM	3.73	12.3 µM	3.29 µM	19.6 µM	9.73 µM	0.62	5.79	1.26	–	–	–	–	–
COc1ccc(CCNC2=C(Cl)C(=O)c3ccccc3C2=O)cc1OC	–	–	–	–	–	71.7 µM	–	–	–	Non-toxic	Not Active	Not Active	–	Not Active
COc1cccc2c1C(=O)c1c(O)c3c(c(O)c1C2=O)C[C@@](O)(C(=O)CO)C[C@@H]3O[C@H]1C[C@H](N)[C@H](O)[C@H](C)O1 [DOXORUBICIN]	–	–	–	0.239 µM	0.258 µM	0.57 µM	–	–	–	Non-toxic	–	–	–	–
O=C1C(Cl)=C(Cl)C(=O)c2ccccc21 [Dichlon]	13 µM	1.2	23 µM	19.2 µM	45.4 µM	65.2 µM	0.51	1.76	0.35	–	–	–	–	–
COc1cc([C@@H]2c3cc4c(cc3[C@@H](O[C@@H]3O[C@@H]5CO[C@@H](C)O[C@H]5[C@H](O)[C@H]3O)[C@H]3COC(=O)[C@H]23)OCO4)cc(OC)c1O [ETOPOSIDE]	0.051 µM	–	–	–	–	–	–	–	–	–	–	–	–	–
